The nature of data set [1]: Safety, tolerability and hemostasis parameters in phase 1 subjects. Type of data set: in vivo, human. Put shortly: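 Single ascending IV doses went to subjects with CAD or multiple CAD risk factors. Cohorts of 0.01–2 mg/kg received 1-h infusions; a final 0.5 mg/kg cohort received a 2-h infusion after antiallergic premedication. Assessments were at baseline, 0.5, 1, 2, 6 and 24 h, and 7–10 days. APTT, INR, ACT and bleeding time were regressed on dose using repeated-measures mixed-effects models with Bonferroni post hoc correction.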

Data set [2] addresses T1, PAR1 (Homo sapiens, UniProt P25116).
T1 sequence (P25116 22-425): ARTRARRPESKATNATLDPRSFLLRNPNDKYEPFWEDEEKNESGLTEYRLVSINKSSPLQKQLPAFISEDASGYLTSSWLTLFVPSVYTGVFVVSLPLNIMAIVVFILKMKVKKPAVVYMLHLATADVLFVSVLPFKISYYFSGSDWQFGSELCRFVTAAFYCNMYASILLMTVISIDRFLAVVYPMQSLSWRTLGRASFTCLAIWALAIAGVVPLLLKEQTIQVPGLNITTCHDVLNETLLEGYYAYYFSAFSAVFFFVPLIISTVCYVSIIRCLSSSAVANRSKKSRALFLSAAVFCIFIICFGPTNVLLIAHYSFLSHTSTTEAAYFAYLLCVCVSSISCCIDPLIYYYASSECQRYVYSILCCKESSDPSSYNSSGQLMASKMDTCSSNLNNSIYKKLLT
Kind of data set: Ex vivo platelet aggregation to PAR1 agonist SFLLRN. Format: in vivo. The conditions noted are these: for inhibition at 2 mg/kg: read-out: inhibition of final aggregation to 8 μmol/L SFLLRN, 2 mg/kg.

Data set [3] is described as follows: Pharmacokinetics of PZ-128 in plasma and urine after 1 to 2 hours iv infusion. Type of data set: in vivo, human.
In data set [4] the target is T1, PAR1. The note with it: cited from earlier work.
Data set [5] deals with T1, PAR1. The conditions noted are these: cited from earlier work. The source holds these as a separate data set.

These results are taken from paper PMC4836853 (Arteriosclerosis, thrombosis, and vascular biology, 2016).

“Also recorded” adds a separate entry of the source. Read-outs that look alike come from different tables or passages of the source. Peptide text beside a SMILES is read from it. * marks the point of attachment. Palmitoyl = CCCCCCCCCCCCCCCC(=O)*

For `CCCCCCCCCCCCCCCC(=O)N[C@@H](CCCCN)C(=O)N[C@@H](CCCCN)C(=O)N[C@@H](CO)C(=O)N[C@@H](CCCNC(=N)N)C(=O)N[C@@H](C)C(=O)N[C@@H](CC(C)C)C(=O)N[C@@H](Cc1ccccc1)C(N)=O` [PZ-128] (Palmitoyl-KKSRALF-NH2), the “tolerability / allergic response” value in data set [1] (0.5 mg/kg, 2-hour infusion, antiallergic premedication) is recorded as “none of these subjects had an allergic response; also recorded: appeared to be well tolerated”. The tolerability entry in data set [1] (0.01-, 0.03-, 0.1-, and 0.3-mg/kg, 1-hour intravenous infusion) is “well tolerated”. Moreover, in data set [1] (0.5–2 mg/kg), the “transient tingling or numb sensation in the skin” value is on record as “commonly reported”. In data set [1] (2-mg/kg dose over the 1-hour infusion), the “subjects with no hemodynamic effects” value is recorded as 50%. In addition, in data set [1] (any dose), the “effects on coagulation, hemostasis parameters, or bleeding” value is listed as “No significant effects” and the “heart rate, ECG parameters (RR, PR, QRS, QT, QTc, QTd) or pulmonary function” value is reported as “no significant changes”. The “most important adverse event” value in data set [1] (highest doses (1–2 mg/kg), 1-hour infusion) is on record as “acute allergic reactions”. The “clinical chemistry, hematology, urinalysis” value in data set [1] (human, in vivo) is listed as “not significantly affected”. Further, the inhibition at 2 mg/kg on PAR1 [2] (1 to 2-hour time points) is 96 to 98%. For the same molecule, the inhibition at 2 mg/kg on PAR1 [2] (6 to 192-hour time points) was 15 to 21%. In addition, on PAR1 [2] (read-out: mean inhibition of platelet aggregation (final), 8 μmol/L SFLLRN, 0.3 mg/kg, 30 minutes to 6 hours), the inhibition at 0.3 mg/kg was 20 to 40%. For the same molecule, the inhibition at 0.5 mg/kg on PAR1 [2] (read-out: mean inhibition of platelet aggregation (final), 8 μmol/L SFLLRN, 0.5 mg/kg, 30 minutes to 6 hours) was 40 to 60%. In data set [3] (all subjects), the “drug in plasma at 24 to 192 hours” value is listed as “undetectable; also recorded: no detectable drug”. The PZ-128 in urine entry in data set [3] (any time point, all subjects) was “nondetectable; also recorded: little or no PZ-128 detected; also recorded: not renally cleared”. Further, in data set [3] (human, plasma, intravenous), the peak concentration (Cmax) (usually the peak of the concentration-time curve) was in the range of 4700 to 21500 nM; the volume of distribution (Vd) – broadly, a proportionality between amount in the body and measured concentration, not a real space – was in the range of 0.11 to 0.17 L/kg. Also, in data set [3] (human, plasma, intravenous, 0.5 mg/kg), the peak concentration (Cmax) fell in the range of 1800 to 2700 nM. For the same molecule, in data set [3] (human, plasma, iv), the half-life (as a rule, how long it takes for the measured level to halve) fell in the range of 1.3 to 1.8 h and the level at time molar was 1000 to 3000 nM. In data set [3] (human, plasma, iv, 0.5 mg/kg), this molecule registered a level at time molar at 6 h of less than 500 nM. For the same molecule, the “peak plasma drug levels, 2-mg/kg versus 1-mg/kg cohort” value in data set [3] (in vivo) is given as 2 fold.
On to `CCOC(=O)N[C@@H]1CC[C@@H]2[C@@H](C1)C[C@H]1C(=O)O[C@H](C)[C@H]1[C@H]2/C=C/c1ccc(-c2cccc(F)c2)cn1` [Vorapaxar, vorapaxar], for which, on PAR1 [4] (40-mg loading dose (≈0.4 mg/kg)), the “inhibition of SFLLRN-induced aggregation at 2 hours” value is given as not below 80%. For the same molecule, the “inhibition of SFLLRN-induced aggregation at 30 minutes” value on PAR1 [4] (40-mg oral loading dose) is recorded as “no appreciable inhibition”.
In the case of `CCOc1cc2c(c(F)c1OCC)C(=N)N(CC(=O)c1cc(N3CCOCC3)c(OC)c(C(C)(C)C)c1)C2` [atopaxar], the “time to maximal platelet inhibition after the loading dose” value at PAR1 [5] (LANCELOT-ACS subjects) was 6 h. Also, at PAR1 [5] (higher dose levels), the QTc interval entry is reported as “prolongation of the QTc interval was observed in some individuals”.
